Key:
Conditions in all cases: stereoisomer not certain
OR10H4 (Homo sapiens) = target: T1, OR10H4 (Homo sapiens) (UniProt Q8NGA5)
T1 sequence (whole entry): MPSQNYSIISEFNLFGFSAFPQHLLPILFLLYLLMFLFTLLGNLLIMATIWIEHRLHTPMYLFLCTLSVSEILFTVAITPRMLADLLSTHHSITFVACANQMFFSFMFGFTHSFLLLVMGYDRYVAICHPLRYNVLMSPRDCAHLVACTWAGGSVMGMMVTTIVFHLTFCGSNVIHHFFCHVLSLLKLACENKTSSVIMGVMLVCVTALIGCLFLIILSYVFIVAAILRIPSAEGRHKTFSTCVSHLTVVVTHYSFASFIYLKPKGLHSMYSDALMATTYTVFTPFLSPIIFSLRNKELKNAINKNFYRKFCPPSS
How it was run: (§1)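 Each receptor–molecule pair is labelled responsive or non-responsive (inactive) according to whether the original authors judged the measured signal statistically different from baseline. The data were taken from the main text and supplementary material of published papers and checked for typos and inconsistencies. Assay methods differed by source, with transient luciferase assays in mammalian cell lines being common.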

OR10H5 (Homo sapiens) = target: T2, OR10H5 (Homo sapiens) (UniProt Q8NGA6)
T2 sequence (whole entry): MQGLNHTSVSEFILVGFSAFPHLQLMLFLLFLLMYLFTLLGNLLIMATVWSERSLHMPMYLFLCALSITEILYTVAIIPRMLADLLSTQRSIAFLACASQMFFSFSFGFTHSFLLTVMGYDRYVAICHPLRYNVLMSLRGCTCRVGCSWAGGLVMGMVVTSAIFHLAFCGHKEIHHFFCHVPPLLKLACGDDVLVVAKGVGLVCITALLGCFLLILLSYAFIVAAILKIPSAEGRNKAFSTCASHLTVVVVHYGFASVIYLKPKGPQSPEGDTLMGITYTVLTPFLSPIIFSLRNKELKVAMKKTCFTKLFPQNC
How it was run: as §1

OR10J1 (Homo sapiens) = target: T3, OR10J1 (Homo sapiens) (UniProt P30954)
T3 sequence (whole entry): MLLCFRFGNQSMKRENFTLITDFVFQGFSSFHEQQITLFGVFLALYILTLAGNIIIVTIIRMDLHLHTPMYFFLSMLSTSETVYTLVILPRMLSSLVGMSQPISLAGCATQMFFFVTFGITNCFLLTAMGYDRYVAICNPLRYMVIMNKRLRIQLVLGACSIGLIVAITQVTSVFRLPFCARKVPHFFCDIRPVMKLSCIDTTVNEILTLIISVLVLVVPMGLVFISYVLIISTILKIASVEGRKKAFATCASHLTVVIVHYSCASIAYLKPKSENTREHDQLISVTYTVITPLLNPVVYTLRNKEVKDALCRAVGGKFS
How it was run: as §1

OR10J3 (Homo sapiens) = target: T4, OR10J3 (Homo sapiens) (UniProt Q5JRS4)
T4 sequence (whole entry): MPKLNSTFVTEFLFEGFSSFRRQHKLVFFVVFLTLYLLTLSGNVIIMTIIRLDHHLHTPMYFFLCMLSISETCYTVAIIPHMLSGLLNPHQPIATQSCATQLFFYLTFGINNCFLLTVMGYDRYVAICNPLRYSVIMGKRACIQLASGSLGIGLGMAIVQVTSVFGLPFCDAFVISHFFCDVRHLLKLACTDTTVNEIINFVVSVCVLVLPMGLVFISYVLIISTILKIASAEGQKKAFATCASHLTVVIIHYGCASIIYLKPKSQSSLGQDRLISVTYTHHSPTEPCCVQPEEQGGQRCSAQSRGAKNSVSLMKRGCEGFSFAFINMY
How it was run: as §1

OR10J5 (Homo sapiens) = target: T5, OR10J5 (Homo sapiens) (UniProt Q8NHC4)
T5 sequence (whole entry): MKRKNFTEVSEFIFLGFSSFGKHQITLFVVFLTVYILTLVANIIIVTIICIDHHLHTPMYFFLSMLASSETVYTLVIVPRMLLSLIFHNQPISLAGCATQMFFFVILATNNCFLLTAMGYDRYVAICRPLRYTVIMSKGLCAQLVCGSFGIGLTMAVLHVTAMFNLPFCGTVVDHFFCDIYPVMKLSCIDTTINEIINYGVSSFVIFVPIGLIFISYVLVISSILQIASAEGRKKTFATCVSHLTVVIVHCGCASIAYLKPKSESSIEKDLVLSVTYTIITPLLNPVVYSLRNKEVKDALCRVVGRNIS
How it was run: as §1

OR10K1 (Homo sapiens) = target: T6, OR10K1 (Homo sapiens) (UniProt Q8NGX5)
T6 sequence (whole entry): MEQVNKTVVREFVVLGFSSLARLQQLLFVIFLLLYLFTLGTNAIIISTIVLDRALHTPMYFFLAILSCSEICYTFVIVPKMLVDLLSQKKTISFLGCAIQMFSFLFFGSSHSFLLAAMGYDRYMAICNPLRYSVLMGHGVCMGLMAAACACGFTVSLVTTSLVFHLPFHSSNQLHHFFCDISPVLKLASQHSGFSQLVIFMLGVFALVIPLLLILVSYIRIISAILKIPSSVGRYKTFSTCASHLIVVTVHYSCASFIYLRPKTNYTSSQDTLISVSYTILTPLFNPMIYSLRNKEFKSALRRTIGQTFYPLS
How it was run: as §1

OR10K2 (Homo sapiens) = target: T7, OR10K2 (Homo sapiens) (UniProt Q6IF99)
T7 sequence (whole entry): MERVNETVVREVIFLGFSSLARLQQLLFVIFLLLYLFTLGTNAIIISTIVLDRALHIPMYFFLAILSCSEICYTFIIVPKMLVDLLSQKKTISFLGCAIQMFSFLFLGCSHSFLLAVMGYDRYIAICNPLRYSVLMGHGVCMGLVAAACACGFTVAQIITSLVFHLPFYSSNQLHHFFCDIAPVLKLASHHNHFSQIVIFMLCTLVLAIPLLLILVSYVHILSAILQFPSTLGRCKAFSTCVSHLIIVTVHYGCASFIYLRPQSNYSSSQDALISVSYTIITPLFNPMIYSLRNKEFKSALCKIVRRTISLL
How it was run: as §1

OR10P1 (Homo sapiens) = target: T8, OR10P1 (Homo sapiens) (UniProt Q8NGE3)
T8 sequence (whole entry): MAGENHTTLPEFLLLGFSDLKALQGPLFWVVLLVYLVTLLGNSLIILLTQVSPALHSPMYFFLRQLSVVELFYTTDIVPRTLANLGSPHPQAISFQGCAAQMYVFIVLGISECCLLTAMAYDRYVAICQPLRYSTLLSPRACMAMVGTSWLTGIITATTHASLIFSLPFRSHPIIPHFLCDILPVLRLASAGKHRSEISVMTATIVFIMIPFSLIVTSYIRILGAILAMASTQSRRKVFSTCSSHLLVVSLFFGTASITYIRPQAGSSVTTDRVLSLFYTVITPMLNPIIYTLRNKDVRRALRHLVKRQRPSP
How it was run: as §1

OR10Q1 (Homo sapiens) = target: T9, OR10Q1 (Homo sapiens) (UniProt Q8NGQ4)
T9 sequence (whole entry): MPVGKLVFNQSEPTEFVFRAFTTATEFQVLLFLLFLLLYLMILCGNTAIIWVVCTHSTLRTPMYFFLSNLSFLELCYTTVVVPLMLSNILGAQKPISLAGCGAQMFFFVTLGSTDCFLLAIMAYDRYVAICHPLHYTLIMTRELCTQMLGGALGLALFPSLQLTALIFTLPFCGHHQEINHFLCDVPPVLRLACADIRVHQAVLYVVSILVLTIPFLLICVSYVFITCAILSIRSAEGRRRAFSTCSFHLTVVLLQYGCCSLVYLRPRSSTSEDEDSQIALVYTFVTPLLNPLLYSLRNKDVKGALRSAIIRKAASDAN
How it was run: as §1

Measured: odorant receptor agonist call

CCCCCC(=O)C(C)C(C)=O (centres undefined)
inactive: all assays above

Reference: the M2OR odorant receptor database
